The sample as a whole holds a higher share of hits than the screen did.
CHOP UPR activ: activators of apoptotic arm of unfolded protein response (CHOP). AID 449763. 330,000 tested, 0.34% active. activation, % at 10 µM. CHO-CHOP luciferase reporter, UPR activation, luminescence; percent of tunicamycin response over DMSO baseline;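 active = at 10 µM dose, activation of 40% or more, normalized to positive control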;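 also: 100% = tunicamycin at 10 µg/mL and 0% = DMSO alone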
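System: CHO-CHOP luciferase reporter cell line; amount: 500 cells/well; buffer or medium: F12 medium containing 10% fetal bovine serum; incubation: 6 h compound exposure at 37 °C after overnight seeding; measured by: luciferase luminescence after 10 min with Steady-Glo reagent; evaluation: % reporter activation, DMSO baseline versus tunicamycin full activation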
CTSL1 counter: blocks F. hepatica cathepsin L1 in PFM18AAP counter-screen. recombinant F. hepatica cathepsin L1, Z-Leu-Arg-MCA fluorescence. inhibition, % at 5.96 µM. 300,000 tested, 0.49% active. AID 1906;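 active = inhibition above the mean of all tested compounds plus 3 SD, set per screening campaign, cut at about 17% in these data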;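 also: 0% = plate median of test compound wells and 100% = 1 µM Z-Phe-Ala-diazomethylketone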
UCH37 DUB inh: inhibitors of human deubiquitinating enzyme UCH37; Q9Y5K5; 330,000 tested, 0.33% active; purified proteasome/UCH37, Ub-AMC cleavage fluorescence; inhibition, % (concentration not given with the values);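 active = mean inhibition over replicate wells above about 20%, limit read from the data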;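 also: 0% = compound-free wells with enzyme and 100% = wells lacking proteasome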
Target sequence (Q9Y5K5 whole entry, looked up): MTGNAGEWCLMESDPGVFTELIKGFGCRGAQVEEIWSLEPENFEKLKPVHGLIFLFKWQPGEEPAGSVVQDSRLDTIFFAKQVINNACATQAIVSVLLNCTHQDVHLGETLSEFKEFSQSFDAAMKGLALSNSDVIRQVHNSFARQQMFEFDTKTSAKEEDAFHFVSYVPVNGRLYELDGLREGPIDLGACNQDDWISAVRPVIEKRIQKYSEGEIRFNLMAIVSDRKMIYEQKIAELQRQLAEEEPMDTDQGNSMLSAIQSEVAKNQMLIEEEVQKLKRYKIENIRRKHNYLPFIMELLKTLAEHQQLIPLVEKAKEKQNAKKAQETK
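System: Proteasome-associated human UCH37 deubiquitinase; Input: 0.15 nM proteasome in added enzyme buffer; Also added: Ub-AMC substrate from 1 µM stock; Incubation: 30 min compound-proteasome preincubation then 25 min substrate reaction, room temperature; Detection: fluorescence, ex 355 nm, em 460 nm; Read-out: % inhibition of Ub-AMC cleavage fluorescence; Benchmarks: no-proteasome and no-compound wells.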
CHOP inhibitor: blocks CHOP induction under ER stress; CHO-K1 CHOP-promoter luciferase, tunicamycin-induced, 15-18 h; inhibition, % at 10 µM; 220,000 tested, 3.8% active; AID 2732;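 active = compounds that reduced the stress-induced luciferase reporter signal by more than about 70% of percent inhibition, limit read from the data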;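 also: 0% = tunicamycin plus vehicle and 100% = wells without tunicamycin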
XBP1 UPR activ: activators of adaptive arm of unfolded protein response (XBP1). CHO-XBP1 luciferase reporter, IRE1-XBP1 UPR activation, luminescence; percent of tunicamycin response, DMSO as zero. activation, % at 20 µM. 330,000 tested, 0.33% active. AID 463104;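 active = versus positive control, 20 µM dose yields 30% or more activation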;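 also: 100% = tunicamycin at 10 µg/mL and 0% = DMSO only wells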
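incubation = overnight seeding at 37 °C, 6 h compound treatment at 37 °C | assay system = CHO-XBP1 cells stably carrying IRE1-XBP1-driven luciferase reporter | input = 1000 cells per well | detection = luciferase luminescence | dosing = single point, 20 µM final compound, 1% DMSO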
An asterisk follows results filed as active; nt = no result shown.

SMILES	CHOP UPR activ	CTSL1 counter	UCH37 DUB inh	CHOP inhibitor	XBP1 UPR activ
COc1ccc(S(=O)(=O)Nc2ccc(F)c(F)c2)cc1Cl	-2	-2	1	-21	-2
CC1=NN(C(=O)CSCc2ccccc2)C(O)(c2ccc(F)cc2)C1 (stereo not drawn)	-1	-2	22*	10	-2
C=CCN1C(=O)/C(=C\c2ccc(Cl)cc2)N=C1SCC(=O)NCCC	-2	2	-1	76*	2
O=C(Nc1ccc(N2CCN(C(=O)c3ccc(Cl)cc3)CC2)cc1)c1ccc(Br)o1	-3	0	1	77*	-4
S=c1[nH]nc(-c2ccco2)n1N=Cc1ccc(Cl)cc1Cl	nt	nt	3	nt	nt
CCOc1cc([N+](=O)[O-])cc(C=NNC(=O)c2c(-c3ccccc3)noc2C)c1O	nt	nt	16	nt	nt
CCC(=NNC(=O)CCC(=O)NCc1ccccc1)c1ccc(O)cc1	nt	nt	1	nt	nt
CC(CCc1ccccc1)NC(=O)c1ccc(Cl)nc1 (stereo not drawn)	-3	17*	6	17	-1
Cn1c(SCC(=O)Nc2cccc(Br)c2)nnc1-c1cc2ccccc2o1	0	4	2	91*	-3
O=C(N/N=C/c1cc(Cl)ccc1O)c1ccc(Br)cc1	nt	-2	nt	80*	nt
CC(C)(C)C(=O)Nc1sc2c(c1C#N)CCC2	0	-6	0	41	-2
O=C(Nc1ccccc1)Nc1cccc(Cl)c1	4	-4	6	95*	0
Cc1ccc(N/C=C/C(=O)C(C)(C)C)c(O)c1	3	-2	-2	86*	2
CCCCN(C)S(=O)(=O)c1ccc(C(=O)N=c2sc3cc(NC(C)=O)ccc3n2C)cc1	1	1	nt	-20	0
CCOC(=O)c1c(C)nc2ccc(Cl)cc2c1-c1ccccc1	0	-6	-1	82*	-5
O=C(COC(=O)C1CCC1)Nc1ccccc1Sc1ccccc1	8	-7	2	45	2
CC(C)(C)OC(=O)C(Cc1ccc(OC(C)(C)C)cc1)NC(=O)CNC(=O)OCc1ccccc1 (stereo not drawn)	-2	4	0	74*	-2
COc1cccc(C=NNC(=O)CC(=O)NCCc2ccccc2)c1OC	nt	nt	-9	nt	nt
COC(=O)c1c(NC(=O)CN2CCCc3ccccc32)sc(C)c1C	-3	1	2	70*	-2
Cc1ccc(OCC(=O)NN=Cc2cn(Cc3ccccc3)c3ccccc23)cc1	nt	nt	0	nt	nt
O=C(Nc1cccc(-c2nc3cccnc3s2)c1)c1ccc(Cl)nc1	1	2	-10	81*	1
CCOc1c(Cl)cc(/C=N/NC(N)=S)cc1OC	0	26*	nt	-15	3
O=C(O)c1cccc(NS(=O)(=O)c2ccc3nnn(O)c3c2)c1	0	-4	4	2	0
O=C(c1cncc(Br)c1)N1CCN(c2ccc(N3CCOCC3)nn2)CC1	2	-3	-84	17	-3
CCc1ccc(NC(=O)CCc2nc3cccnc3n2Cc2ccc(OC)cc2)cc1	0	-1	2	92*	-2
CCOc1cc(C=NNC(=O)c2cccnc2)ccc1OC(=O)c1ccco1	nt	nt	7	nt	nt
C/C(=N/Nc1ccc([N+](=O)[O-])cc1)c1ccc(C)cc1C	2	4	nt	94*	2
CC(CCc1ccc2c(c1)OCO2)=NN=C(N)SC1CC(=O)N(c2ccccc2F)C1=O (stereo not drawn)	nt	nt	-1	nt	nt
OC(COc1ccccc1)CN1CCN(C(c2ccccc2)c2ccccc2)CC1 (stereo not drawn)	-1	4	3	nt	-5
Brc1ccc2c(c1)OCCOCCOc1cc(Br)ccc1OCCOCCOCCO2	7	-2	4	83*	0

Screens as filed in PubChem BioAssay.
